# Experimental data from ChEMBL document CHEMBL3272259, “Nitroimidazoles with antibacterial activity against Neisseria gonorrhoeae” (1977).
# Calls of active or inactive are those of the source. The calls are words filed in the database; no cut-off is given here.
# Tested on: Clostridium perfringens
# Assay: Antibacterial activity against Clostridium perfringens ATCC 13124 after 24 hrs by ten-fold serial dilution method
# Format: functional
# Conditions: ATCC 13124, 24 h
# How it was run: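 Grown in Fluid Thioglycollate Broth and incubated 24 h at 37 °C. Growth was checked by eye after incubation. MIC was taken as the lowest concentration, in μg/mL, that prevented visible growth.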
row,SMILES,MIC [µg/mL]
1,Cn1c([N+](=O)[O-])cnc1SCCCCCCCCC(=O)O,10
2,Cn1c([N+](=O)[O-])cnc1SCCCCCCCCCCCCCCCC(=O)O,> 100
3,Cn1c([N+](=O)[O-])cnc1S(=O)(=O)CCC(=O)O,> 100
4,Cn1c([N+](=O)[O-])cnc1SCCOc1ccc(Br)cc1,> 100
5,Cn1c([N+](=O)[O-])cnc1SCCCCCC(=O)O,10
6,Cn1c([N+](=O)[O-])cnc1SCCCCCCC(=O)O,1
7,COC(=O)CCCCCCCCCCSc1ncc([N+](=O)[O-])n1C,> 100
8,Cn1c([N+](=O)[O-])cnc1S(=O)(=O)CCCCC(=O)O,> 100
9,Cn1c([N+](=O)[O-])cnc1SCCOc1ccc(C#N)cc1,100
10,Cn1cc([N+](=O)[O-])nc1SCCCCCCC(=O)O,> 100
11,Cn1ccnc1SCCCCC(=O)O,> 100
12,Cn1ccnc1SCCOc1ccc(C(=O)O)cc1,> 100
13,Cn1c([N+](=O)[O-])cnc1SCCCCCCCCCCC(=O)O,10
14,Cn1c([N+](=O)[O-])cnc1SCCOc1ccc([N+](=O)[O-])cc1,100
15,Cn1c([N+](=O)[O-])cnc1SCCCOc1ccc(C(=O)O)cc1,10

# Tested on: Bacteroides fragilis
# Assay: Antibacterial activity against Bacteroides fragilis ATCC 23745 after 24 hrs by ten-fold serial dilution method
# Format: functional
# Conditions: ATCC 23745, 24 h
# How it was run: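 Grown in Fluid Thioglycollate Broth and incubated 24 h at 37 °C. Growth was read by eye, and the MIC (µg/mL) is the lowest concentration that prevented visible growth.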
row,SMILES,MIC [µg/mL]
1,Cn1c([N+](=O)[O-])cnc1SCCCCCCCCC(=O)O,10
2,Cn1c([N+](=O)[O-])cnc1SCCCCCCCCCCCCCCCC(=O)O,> 100
3,Cn1c([N+](=O)[O-])cnc1S(=O)(=O)CCC(=O)O,> 100
4,Cn1c([N+](=O)[O-])cnc1SCCOc1ccc(Br)cc1,100
5,Cn1c([N+](=O)[O-])cnc1SCCCCCC(=O)O,100
6,Cn1c([N+](=O)[O-])cnc1SCCCCCCC(=O)O,1
7,COC(=O)CCCCCCCCCCSc1ncc([N+](=O)[O-])n1C,> 100
8,Cn1c([N+](=O)[O-])cnc1S(=O)(=O)CCCCC(=O)O,100
9,Cn1cc([N+](=O)[O-])nc1SCCCCCCC(=O)O,> 100
10,Cn1ccnc1SCCCCC(=O)O,> 100
11,Cn1ccnc1SCCOc1ccc(C(=O)O)cc1,> 100
12,Cn1c([N+](=O)[O-])cnc1SCCCCCCCCCCC(=O)O,10
13,Cn1c([N+](=O)[O-])cnc1SCCOc1ccc([N+](=O)[O-])cc1,100
14,Cn1c([N+](=O)[O-])cnc1SCCCOc1ccc(C(=O)O)cc1,1

# Tested on: Neisseria gonorrhoeae
# Assay: Antibacterial activity against Neisseria gonorrhoeae ATCC 19424 after 48 hrs by ten-fold serial dilution method
# Format: functional
# Conditions: ATCC 19424, 48 h
# How it was run: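 Tested on chocolate agar made from GC agar base with hemoglobin and Supplement C, incubated 48 h at 37 °C. Plates were checked visually, and the MIC (µg/mL) is the lowest concentration with no visible growth.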
row,SMILES,MIC [µg/mL]
1,Cn1c([N+](=O)[O-])cnc1SCCCCCCCCC(=O)O,0.1
2,Cn1c([N+](=O)[O-])cnc1SCCCCCCCCCCCCCCCC(=O)O,> 100
3,Cn1c([N+](=O)[O-])cnc1S(=O)(=O)CCC(=O)O,100
4,Cn1c([N+](=O)[O-])cnc1SCCOc1ccc(Br)cc1,> 100
5,Cn1c([N+](=O)[O-])cnc1SCCCCCC(=O)O,0.1
6,Cn1c([N+](=O)[O-])cnc1SCCCCCCC(=O)O,0.1
7,COC(=O)CCCCCCCCCCSc1ncc([N+](=O)[O-])n1C,> 100
8,Cn1c([N+](=O)[O-])cnc1S(=O)(=O)CCCCC(=O)O,100
9,Cn1c([N+](=O)[O-])cnc1SCCOc1ccc(C#N)cc1,100
10,Cn1cc([N+](=O)[O-])nc1SCCCCCCC(=O)O,> 100
11,Cn1ccnc1SCCCCC(=O)O,> 100
12,Cn1ccnc1SCCOc1ccc(C(=O)O)cc1,> 100
13,Cn1c([N+](=O)[O-])cnc1SCCCCCCCCCCC(=O)O,0.1
14,Cn1c([N+](=O)[O-])cnc1SCCOc1ccc([N+](=O)[O-])cc1,> 100
15,Cn1c([N+](=O)[O-])cnc1SCCCOc1ccc(C(=O)O)cc1,1

# Tested on: Trichomonas vaginalis
# Assay: Antibacterial activity against Trichomonas vaginalis ATCC 30001 after 48 hrs by ten-fold serial dilution method
# Format: functional
# Conditions: ATCC 30001, 48 h
# How it was run: (§1)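 Trichomonads were cultured in Diamond medium with 5% serum and incubated 48 h at 37 °C. Cultures were examined microscopically for motile cells, and the MIC (µg/mL) is the lowest concentration giving no motile organisms.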
row,SMILES,MIC [µg/mL]
1,Cn1c([N+](=O)[O-])cnc1SCCCCCCCCC(=O)O,10
2,Cn1c([N+](=O)[O-])cnc1SCCCCCCCCCCCCCCCC(=O)O,100
3,Cn1c([N+](=O)[O-])cnc1S(=O)(=O)CCC(=O)O,100
4,Cn1c([N+](=O)[O-])cnc1SCCOc1ccc(Br)cc1,10
5,Cn1c([N+](=O)[O-])cnc1SCCCCCC(=O)O,1
6,Cn1c([N+](=O)[O-])cnc1SCCCCCCC(=O)O,1
7,COC(=O)CCCCCCCCCCSc1ncc([N+](=O)[O-])n1C,> 100
8,Cn1c([N+](=O)[O-])cnc1S(=O)(=O)CCCCC(=O)O,100
9,Cn1c([N+](=O)[O-])cnc1SCCOc1ccc(C#N)cc1,1
10,Cn1cc([N+](=O)[O-])nc1SCCCCCCC(=O)O,100
11,Cn1ccnc1SCCCCC(=O)O,> 100
12,Cn1ccnc1SCCOc1ccc(C(=O)O)cc1,> 100
13,Cn1c([N+](=O)[O-])cnc1SCCCCCCCCCCC(=O)O,10
14,Cn1c([N+](=O)[O-])cnc1SCCOc1ccc([N+](=O)[O-])cc1,10
15,Cn1c([N+](=O)[O-])cnc1SCCCOc1ccc(C(=O)O)cc1,1

# Tested on: Tritrichomonas foetus
# Assay: Antibacterial activity against Tritrichomonas foetus 1002-96-27 after 48 hrs by ten-fold serial dilution method
# Format: functional
# Conditions: 1002-96-27, 48 h
# How it was run: as §1
row,SMILES,MIC [µg/mL]
1,Cn1c([N+](=O)[O-])cnc1SCCCCCCCCC(=O)O,10
2,Cn1c([N+](=O)[O-])cnc1SCCCCCCCCCCCCCCCC(=O)O,100
3,Cn1c([N+](=O)[O-])cnc1S(=O)(=O)CCC(=O)O,100
4,Cn1c([N+](=O)[O-])cnc1SCCOc1ccc(Br)cc1,10
5,Cn1c([N+](=O)[O-])cnc1SCCCCCC(=O)O,1
6,Cn1c([N+](=O)[O-])cnc1SCCCCCCC(=O)O,10
7,COC(=O)CCCCCCCCCCSc1ncc([N+](=O)[O-])n1C,> 100
8,Cn1c([N+](=O)[O-])cnc1S(=O)(=O)CCCCC(=O)O,> 100
9,Cn1c([N+](=O)[O-])cnc1SCCOc1ccc(C#N)cc1,1
10,Cn1cc([N+](=O)[O-])nc1SCCCCCCC(=O)O,100
11,Cn1ccnc1SCCCCC(=O)O,> 100
12,Cn1ccnc1SCCOc1ccc(C(=O)O)cc1,> 100
13,Cn1c([N+](=O)[O-])cnc1SCCCCCCCCCCC(=O)O,10
14,Cn1c([N+](=O)[O-])cnc1SCCOc1ccc([N+](=O)[O-])cc1,100
15,Cn1c([N+](=O)[O-])cnc1SCCCOc1ccc(C(=O)O)cc1,10

# Tested on: Pentatrichomonas hominis
# Assay: Antibacterial activity against Pentatrichomonas hominis ATCC 30000 after 48 hrs by ten-fold serial dilution method
# Format: functional
# Conditions: ATCC 30000, 48 h
# How it was run: as §1
row,SMILES,MIC [µg/mL]
1,Cn1c([N+](=O)[O-])cnc1SCCCCCCCCC(=O)O,10
2,Cn1c([N+](=O)[O-])cnc1SCCCCCCCCCCCCCCCC(=O)O,100
3,Cn1c([N+](=O)[O-])cnc1S(=O)(=O)CCC(=O)O,100
4,Cn1c([N+](=O)[O-])cnc1SCCOc1ccc(Br)cc1,10
5,Cn1c([N+](=O)[O-])cnc1SCCCCCC(=O)O,1
6,Cn1c([N+](=O)[O-])cnc1SCCCCCCC(=O)O,1
7,COC(=O)CCCCCCCCCCSc1ncc([N+](=O)[O-])n1C,> 100
8,Cn1c([N+](=O)[O-])cnc1S(=O)(=O)CCCCC(=O)O,100
9,Cn1c([N+](=O)[O-])cnc1SCCOc1ccc(C#N)cc1,1
10,Cn1cc([N+](=O)[O-])nc1SCCCCCCC(=O)O,100
11,Cn1ccnc1SCCCCC(=O)O,> 100
12,Cn1ccnc1SCCOc1ccc(C(=O)O)cc1,> 100
13,Cn1c([N+](=O)[O-])cnc1SCCCCCCCCCCC(=O)O,10
14,Cn1c([N+](=O)[O-])cnc1SCCOc1ccc([N+](=O)[O-])cc1,1
15,Cn1c([N+](=O)[O-])cnc1SCCCOc1ccc(C(=O)O)cc1,1

# Tested on: Candida albicans
# Assay: Antifungal activity against Candida albicans
# Format: functional, organism-based
# Conditions: not given
row,SMILES,Activity
1,Cn1c([N+](=O)[O-])cnc1SCCCCCCCCC(=O)O,inactive
2,Cn1c([N+](=O)[O-])cnc1SCCCCCCCCCCCCCCCC(=O)O,inactive
3,Cn1c([N+](=O)[O-])cnc1S(=O)(=O)CCC(=O)O,inactive
4,Cn1c([N+](=O)[O-])cnc1SCCOc1ccc(Br)cc1,inactive
5,Cn1c([N+](=O)[O-])cnc1SCCCCCC(=O)O,inactive
6,Cn1c([N+](=O)[O-])cnc1SCCCCCCC(=O)O,inactive
7,COC(=O)CCCCCCCCCCSc1ncc([N+](=O)[O-])n1C,inactive
8,Cn1c([N+](=O)[O-])cnc1S(=O)(=O)CCCCC(=O)O,inactive
9,Cn1c([N+](=O)[O-])cnc1SCCOc1ccc(C#N)cc1,inactive
10,Cn1cc([N+](=O)[O-])nc1SCCCCCCC(=O)O,inactive
11,Cn1ccnc1SCCCCC(=O)O,inactive
12,Cn1ccnc1SCCOc1ccc(C(=O)O)cc1,inactive
13,Cn1c([N+](=O)[O-])cnc1SCCCCCCCCCCC(=O)O,inactive
14,Cn1c([N+](=O)[O-])cnc1SCCOc1ccc([N+](=O)[O-])cc1,inactive
15,Cn1c([N+](=O)[O-])cnc1SCCCOc1ccc(C(=O)O)cc1,inactive
